Source: ChEMBL document CHEMBL1141572, “N-substituted 3-acetyltetramic acid derivatives as antibacterial agents” (J Med Chem, 2008)
Converted amounts (≈) assume the structure as drawn. The source made the active and inactive calls. The rule behind the calls is not given here.

Key:
[1] = tested on: Mycobacterium tuberculosis; assay: Antimycobacterial activity against Mycobacterium tuberculosis H37Rv after 7 days by micro-broth dilution method; format: functional; settings: for MIC: 168 h
Bacillus anthracis = assay: Antibacterial activity against Bacillus anthracis Sterne 34F2 by micro-broth dilution method; format: functional
Bacillus subtilis = assay: Antibacterial activity against Bacillus subtilis ATCC 23857 by microbroth dilution method; format: functional
Enterococcus faecalis = assay: Antibacterial activity against Enterococcus faecalis ATCC 33186 by microbroth dilution method; format: functional
Staphylococcus aureus [2] = assay: Antibacterial activity against methicillin-resistant Staphylococcus aureus ATCC 33591 by micro-broth dilution method; format: functional
Staphylococcus aureus [3] = assay: Antibacterial activity against methicillin-sensitive Staphylococcus aureus 8325 ATCC 35556 by micro-broth dilution method; format: functional
Cutibacterium acnes = assay: Antibacterial activity against Propionibacterium acnes ATCC 6919 by micro-broth dilution method; format: functional
Streptococcus pyogenes = assay: Antibacterial activity against Streptococcus pyogenes ATCC 700294 by micro-broth dilution method; format: functional
Streptococcus pneumoniae = assay: Antibacterial activity against Streptococcus pneumoniae DAW30 by micro-broth dilution method; format: functional
Vero = assay: Cytotoxicity against african green monkey Vero cells after 72 hrs by MTT proliferation assay; format: cell-based; settings: Chlorocebus sabaeus
Method in brief: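 IC50 is taken as the concentration that lowers Vero kidney cell viability by 50%.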

[4] = Selectivity index, ratio of IC50 for african green monkey Vero cells to MIC for methicillin- sensitive Staphylococcus aureus 8325 ATCC 35556; format: functional
Method in brief: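 Selectivity index is calculated as the Vero cell cytotoxic IC50 divided by the MIC against the wild-type, drug-sensitive, methicillin-sensitive S. aureus 8325 (ATCC 35556).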

Escherichia coli = assay: Antibacterial activity against Escherichia coli by micro-broth dilution method; format: functional
Pseudomonas aeruginosa = assay: Antibacterial activity against Pseudomonas aeruginosa by micro-broth dilution method; format: functional

Structure (SMILES) | MIC [1] [µg/mL] | MIC (Bacillus anthracis) [µg/mL] | MIC (Bacillus subtilis) [µg/mL] | MIC (Enterococcus faecalis) [µg/mL] | MIC (Staphylococcus aureus [2]) [µg/mL] | MIC (Staphylococcus aureus [3]) [µg/mL] | MIC (Cutibacterium acnes) [µg/mL] | MIC (Streptococcus pyogenes) [µg/mL] | MIC (Streptococcus pneumoniae) [µg/mL] | IC50 (Vero) [µg/mL] | Ratio [4] | MIC (Escherichia coli) [µg/mL] | MIC (Pseudomonas aeruginosa) [µg/mL] | Activity [1] | Activity (Bacillus anthracis) | Activity (Bacillus subtilis) | Activity (Enterococcus faecalis) | Activity (Staphylococcus aureus [2]) | Activity (Staphylococcus aureus [3]) | Activity (Cutibacterium acnes) | also measured
CCCCN1C(=O)/C(=C(/C)O)C(=O)[C@@H]1CC(C)C | 100 (≈ 395 µM) | 12.5 (≈ 49.3 µM) | 6.25 (≈ 24.7 µM) | 1.6 (≈ 6.32 µM) | 6.25 (≈ 24.7 µM) | 3.12 (≈ 12.3 µM) | 0.8 (≈ 3.16 µM) | > 200 | 100 (≈ 395 µM) | 254 (≈ 1000 µM) | 81.4 | > 200 | > 200 |  |  |  |  |  |  |  | 
CC(C)C[C@@H]1C(O)=C(C#N)C(=O)N1Cc1ccc(F)cc1 |  |  |  |  |  |  |  |  |  |  |  | > 200 | > 200 | inactive | inactive | inactive | inactive | inactive | inactive | inactive | Activity (Streptococcus pyogenes): inactive; Activity (Streptococcus pneumoniae): inactive
CCC(C)[C@H]1C(O)=C(C#N)C(=O)N1Cc1ccccc1 (some centres not stated) |  |  |  |  |  |  |  |  |  |  |  | > 200 | > 200 | inactive | inactive | inactive | inactive | inactive | inactive | inactive | Activity (Streptococcus pyogenes): inactive; Activity (Streptococcus pneumoniae): inactive
COc1cccc(CN2C(=O)C(C#N)=C(O)[C@@H]2CC(C)C)c1 |  |  |  |  |  |  |  |  |  |  |  | > 200 | > 200 | inactive | inactive | inactive | inactive | inactive | inactive | inactive | Activity (Streptococcus pyogenes): inactive; Activity (Streptococcus pneumoniae): inactive
CCC(C)[C@H]1C(=O)/C(=C(\C)O)C(=O)N1Cc1ccccc1 (some centres not stated) | 50 (≈ 174 µM) | 3.12 (≈ 10.9 µM) | 25 (≈ 87 µM) | 6.25 (≈ 21.7 µM) | 6.25 (≈ 21.7 µM) | 6.25 (≈ 21.7 µM) | 6.25 (≈ 21.7 µM) | > 200 | 50 (≈ 174 µM) | 26.3 (≈ 91.5 µM) | 4.2 | > 200 | > 200 |  |  |  |  |  |  |  | 
CCCCCCCCCCN1C(=O)/C(=C(/C)O)C(=O)[C@H]1CC(C)C | 25 (≈ 74.1 µM) | 0.8 (≈ 2.37 µM) | 0.8 (≈ 2.37 µM) | 1.6 (≈ 4.74 µM) | 0.8 (≈ 2.37 µM) | 0.4 (≈ 1.19 µM) | 0.8 (≈ 2.37 µM) | 50 (≈ 148 µM) | 6.25 (≈ 18.5 µM) | 6.3 (≈ 18.7 µM) | 15.8 | > 200 | > 200 |  |  |  |  |  |  |  | 
CCCCCCCCCCN1C(=O)/C(=C(/C)O)C(=O)[C@@H]1CC(C)C | 12.5 (≈ 37 µM) | 0.8 (≈ 2.37 µM) | 0.8 (≈ 2.37 µM) | 1.6 (≈ 4.74 µM) | 0.8 (≈ 2.37 µM) | 0.4 (≈ 1.19 µM) | 0.8 (≈ 2.37 µM) | 50 (≈ 148 µM) | 6.25 (≈ 18.5 µM) | 14.7 (≈ 43.6 µM) | 36.8 | > 200 | > 200 |  |  |  |  |  |  |  | 
CCCCCCCCCCN1C(=O)/C(=C(/C)O)C(=O)[C@@H]1C(C)C | 12.5 (≈ 38.6 µM) | 0.8 (≈ 2.47 µM) | 0.4 (≈ 1.24 µM) | 0.8 (≈ 2.47 µM) | 0.8 (≈ 2.47 µM) | 0.8 (≈ 2.47 µM) | 0.4 (≈ 1.24 µM) | 25 (≈ 77.3 µM) | 6.25 (≈ 19.3 µM) | 7 (≈ 21.6 µM) | 8.8 | > 200 | > 200 |  |  |  |  |  |  |  | 
N#CC1=C(O)[C@@H](Cc2ccccc2)N(Cc2ccccc2)C1=O |  |  |  |  |  |  |  |  |  |  |  | > 200 | > 200 | inactive | inactive | inactive | inactive | inactive | inactive | inactive | Activity (Streptococcus pyogenes): inactive; Activity (Streptococcus pneumoniae): inactive
C/C(O)=C1\C(=O)[C@@H](CC(C)C)N(Cc2ccc(F)cc2)C1=O | 100 (≈ 327 µM) | 12.5 (≈ 40.9 µM) | 12.5 (≈ 40.9 µM) | 50 (≈ 164 µM) | 12.5 (≈ 40.9 µM) | 12.5 (≈ 40.9 µM) | 12.5 (≈ 40.9 µM) | 100 (≈ 327 µM) | 25 (≈ 81.9 µM) | 35.3 (≈ 116 µM) | 2.8 | > 200 | > 200 |  |  |  |  |  |  |  | 
COc1cccc(CN2C(=O)/C(=C(/C)O)C(=O)[C@@H]2CC(C)C)c1 | 100 (≈ 315 µM) | 25 (≈ 78.8 µM) | 25 (≈ 78.8 µM) | 100 (≈ 315 µM) | 25 (≈ 78.8 µM) | 12.5 (≈ 39.4 µM) | 12.5 (≈ 39.4 µM) | 200 (≈ 630 µM) | 50 (≈ 158 µM) | 40 (≈ 126 µM) | 3.2 | > 200 | > 200 |  |  |  |  |  |  |  | 
CCCCCCCCCCN1C(=O)C(C#N)=C(O)[C@@H]1CC(C)C | 3.12 (≈ 9.74 µM) |  |  |  |  |  |  |  |  |  |  | > 200 | > 200 |  |  |  |  |  |  |  | 
CC(C)=CCCC(C)CCN1C(=O)/C(=C(/C)O)C(=O)[C@@H]1CC(C)C (some centres not stated) | 200 (≈ 596 µM) | 0.4 (≈ 1.19 µM) | 0.8 (≈ 2.38 µM) | 0.8 (≈ 2.38 µM) | 0.8 (≈ 2.38 µM) | 0.4 (≈ 1.19 µM) | 0.4 (≈ 1.19 µM) | 25 (≈ 74.5 µM) | 3.25 (≈ 9.69 µM) | 7.3 (≈ 21.8 µM) | 18.3 | > 200 | > 200 |  |  |  |  |  |  |  | 
C/C(O)=C1\C(=O)[C@H](CC(C)C)N(Cc2ccc(F)cc2)C1=O | 100 (≈ 327 µM) | 12.5 (≈ 40.9 µM) | 25 (≈ 81.9 µM) | 50 (≈ 164 µM) | 25 (≈ 81.9 µM) | 12.5 (≈ 40.9 µM) | 6.25 (≈ 20.5 µM) | 100 (≈ 327 µM) | 50 (≈ 164 µM) | 27.8 (≈ 91 µM) | 2.2 | > 200 | > 200 |  |  |  |  |  |  |  | 
CC(C)C[C@H]1C(O)=C(C#N)C(=O)N1Cc1ccc(F)cc1 |  |  |  |  |  |  |  |  |  |  |  | > 200 | > 200 | inactive | inactive | inactive | inactive | inactive | inactive | inactive | Activity (Streptococcus pyogenes): inactive; Activity (Streptococcus pneumoniae): inactive
N#CC1=C(O)[C@H](Cc2ccccc2)N(Cc2ccccc2)C1=O |  |  |  |  |  |  |  |  |  |  |  | > 200 | > 200 | inactive | inactive | inactive | inactive | inactive | inactive | inactive | Activity (Streptococcus pyogenes): inactive; Activity (Streptococcus pneumoniae): inactive
CCN1C(=O)/C(=C(/C)O)C(=O)[C@@H]1Cc1ccccc1 | > 200 | 50 (≈ 193 µM) | > 200 | > 200 | > 200 | 200 (≈ 771 µM) | 100 (≈ 386 µM) | > 200 | > 200 |  |  | > 200 | > 200 |  |  |  |  |  |  |  | 
